In ChEMBL document CHEMBL1138656, “Design, synthesis, and evaluation of sugar amino acid based inhibitors of protein prenyl transferases PFT and PGGT-1” (J Med Chem, 2004):

Experiments:
[1] = target: Protein farnesyltransferase (Homo sapiens, UniProt P49354+P49356); test: Inhibition of [3H]FPP incorporation by Protein Farnesyltransferase; type: protein-complex assay
Method in brief: (§1)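 Cell-free prenyltransferase assay measuring inhibition of enzyme-catalysed incorporation of tritiated prenyl donor: [3H]FPP for PFT, the corresponding tritiated geranylgeranyl donor for PGGT-1. The buffer was Tris, pH 7.4, with dithiothreitol, which removes the cysteine S-tert-butyl group. Each determination used five compound concentrations. The IC50 came from a fitted concentration–inhibition curve and is the mean of three determinations.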

[2] = target: Geranylgeranyl transferase type I (Homo sapiens, UniProt P49354+P53609); test: Inhibition of [3H]GGPP incorporation by Protein Geranylgeranyl transferase type I; type: protein-complex assay; method in brief: as §1

SMILES | IC50 [1] [µM] | IC50 [2] [µM]
C[S+]([O-])CC[C@H](NC(=O)[C@H]1O[C@@H](CNC(=O)[C@@H](N)CSSC(C)(C)C)CC[C@@H]1OCc1ccccc1)C(=O)O (some centres undefined) | 2.2 | > 1000
CSCC[C@H](NC(=O)[C@H]1O[C@@H](CNC(=O)[C@@H](N)CSSC(C)(C)C)CC[C@@H]1OCc1ccccc1)C(=O)O | 0.25 | > 1000
C[S+]([O-])CC[C@H](NC(=O)[C@H]1O[C@H](CNC(=O)[C@@H](N)CSSC(C)(C)C)CC[C@@H]1OCc1ccccc1)C(=O)O (some centres undefined) | 91 | 521
CSCC[C@H](NC(=O)[C@H]1O[C@H](CNC(=O)[C@@H](N)CSSC(C)(C)C)CC[C@@H]1OCc1ccccc1)C(=O)O | 42 | 48
CC(C)C[C@H](NC(=O)[C@H]1O[C@H](CNC(=O)[C@@H](N)CSSC(C)(C)C)CC[C@@H]1OCc1ccccc1)C(=O)O | 321 | 206
C=C(N[C@@H](CCSC)C(=O)O)[C@H]1O[C@@H](CNC(=O)[C@@H](N)CSSC(C)(C)C)CC[C@@H]1OCc1ccccc1 | > 1000 | 500
CC(C)C[C@H](NC(=O)[C@H]1O[C@@H](CNC(=O)[C@@H](N)CSSC(C)(C)C)CC[C@@H]1OCc1ccccc1)C(=O)O | 57 | 14
C=C(N[C@@H](CC(C)C)C(=O)O)[C@H]1O[C@@H](CNC(=O)[C@@H](N)CSSC(C)(C)C)CCC1O (some centres undefined) | > 1000 | 261
CC[C@H](C)[C@H](NC(=O)[C@@H](NC(=O)[C@@H](N)CS)C(C)C)C(=O)N[C@@H](CCSC)C(=O)O | 0.42 | 
C=C(N[C@@H](CCSC)C(=O)O)[C@H]1O[C@H](CNC(=O)[C@@H](N)CSSC(C)(C)C)CC[C@@H]1OCc1ccccc1 | ~1000 | 311
